Laboratory results taken from ChEMBL document CHEMBL4190220, “Withanolides from Aeroponically Grown Physalis peruviana and Their Selective Cytotoxicity to Prostate Cancer and Renal Carcinoma Cells” (J Nat Prod, 2017).
Calls of active or inactive are those of the source. The calls are words filed in the database; no cut-off is given here.

Tests used:
LNCaP [1] = experiment: Cytotoxicity against human LNCAP cells assessed as reduction in cell viability after 72 hrs by CellTiter96 AQueous one solution cell proliferation assay; format: functional, cell-based
Outline: (§1)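 MTS viability in RPMI with 5% fetal calf serum, 2.0 mM L-glutamine, nonessential amino acids, 1.0 mM pyruvate, penicillin/streptomycin, 10 mM HEPES and 2-mercaptoethanol. Cells were seeded at 10 000 (LNCaP) or 5000 (others) and grown overnight at 37 °C. Serial dilutions in DMSO went into triplicate wells for 72 h. MTS was read at 490 nm after 2 h. IC50 ± SD from dose–response curves, at least three independent experiments.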

CWR22R [2] = experiment: Cytotoxicity against human 22Rv1 cells assessed as reduction in cell viability after 72 hrs by CellTiter96 AQueous one solution cell proliferation assay; format: functional, cell-based; details: 22Rv1, 72 h; outline: as §1
ACHN [3] = experiment: Cytotoxicity against human ACHN cells assessed as reduction in cell viability after 72 hrs by CellTiter96 AQueous one solution cell proliferation assay; format: functional, cell-based; outline: as §1
M14 [4] = experiment: Cytotoxicity against human M14 cells assessed as reduction in cell viability after 72 hrs by CellTiter96 AQueous one solution cell proliferation assay; format: functional, cell-based; details: M14, 72 h
Outline: (§2)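 MTS viability in DMEM with 5% fetal calf serum, 2.0 mM L-glutamine, nonessential amino acids, 1.0 mM pyruvate, penicillin/streptomycin, 10 mM HEPES and 2-mercaptoethanol. 5000 cells were grown overnight at 37 °C. Serial DMSO dilutions went into triplicate wells for 72 h. MTS absorbance was read at 490 nm after 2 h. IC50 ± SD from at least three independent dose–response experiments.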

SK-MEL-28 [5] = experiment: Cytotoxicity against human SK-MEL-28 cells assessed as reduction in cell viability after 72 hrs by CellTiter96 AQueous one solution cell proliferation assay; format: functional, cell-based; details: SK-MEL-28, 72 h; outline: as §2
HFF [6] = experiment: Cytotoxicity against HFF cells assessed as reduction in cell viability after 72 hrs by CellTiter96 AQueous one solution cell proliferation assay; format: cell-based; details: Homo sapiens; outline: as §1
LNCaP [7] = experiment: Cytotoxicity against human LNCAP cells assessed as reduction in cell viability up to 5 uM after 72 hrs by CellTiter96 AQueous one solution cell proliferation assay; format: functional, cell-based
Outline: (§3)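 Cells in RPMI with 5% fetal calf serum, glutamine, nonessential amino acids, pyruvate, HEPES, 2-mercaptoethanol and antibiotics. Seeded at 10 000 (LNCaP) or 5000 (others) and grown overnight at 37 °C, then exposed to compound in DMSO, triplicate wells, 72 h. Read by MTS at 490 nm after 2 h. % cytotoxicity = (A medium − A treatment)/A medium × 100.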

CWR22R [8] = experiment: Cytotoxicity against human 22Rv1 cells assessed as reduction in cell viability up to 5 uM after 72 hrs by CellTiter96 AQueous one solution cell proliferation assay; format: functional, cell-based; outline: as §3
ACHN [9] = experiment: Cytotoxicity against human ACHN cells assessed as reduction in cell viability up to 5 uM after 72 hrs by CellTiter96 AQueous one solution cell proliferation assay; format: functional, cell-based; outline: as §3
M14 [10] = experiment: Cytotoxicity against human M14 cells assessed as reduction in cell viability up to 5 uM after 72 hrs by CellTiter96 AQueous one solution cell proliferation assay; format: functional, cell-based
Outline: (§4)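 Melanoma cells in DMEM-based medium (5% fetal calf serum, glutamine, nonessential amino acids, pyruvate, HEPES, 2-mercaptoethanol, antibiotics). 5000 cells were grown overnight at 37 °C, then exposed to compound in DMSO in triplicate wells for 72 h. MTS absorbance at 490 nm after 2 h. % cytotoxicity = (A medium − A treatment)/A medium × 100.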

SK-MEL-28 [11] = experiment: Cytotoxicity against human SK-MEL-28 cells assessed as reduction in cell viability up to 5 uM after 72 hrs by CellTiter96 AQueous one solution cell proliferation assay; format: functional, cell-based; outline: as §4
HFF [12] = experiment: Cytotoxicity against HFF cells assessed as reduction in cell viability up to 5 uM after 72 hrs by CellTiter96 AQueous one solution cell proliferation assay; format: cell-based; details: human; outline: as §3

| Structure (SMILES) | IC50 (LNCaP [1]) | IC50 (CWR22R [2]) | IC50 (ACHN [3]) | IC50 (M14 [4]) | IC50 (SK-MEL-28 [5]) | IC50 (HFF [6]) | Activity (LNCaP [7]) | Activity (CWR22R [8]) | Activity (ACHN [9]) | Activity (M14 [10]) | Activity (SK-MEL-28 [11]) | Activity (HFF [12]) |
| --- | --- | --- | --- | --- | --- | --- | --- | --- | --- | --- | --- | --- |
| C[C@H]1C[C@H]([C@](C)(O)[C@]2(O)CC[C@@]3(O)[C@@H]4C[C@H]5O[C@]56CC=CC(=O)[C@]6(C)[C@H]4CC[C@]23C)OC(=O)[C@@H]1C | 0.29 µM | 0.21 µM | > 2 µM | > 2 µM | > 2 µM | > 2 µM | – | – | – | – | – | – |
| CC1=C(C)C(=O)O[C@@H]([C@](C)(O)[C@]2(O)CC[C@@]3(O)[C@@H]4[C@@H](O)C=C5CC=CC(=O)[C@]5(C)[C@H]4CC[C@]23C)C1 | 0.33 µM | 0.56 µM | > 2 µM | > 2 µM | > 2 µM | > 2 µM | – | – | – | – | – | – |
| CC1=C(C)[C@H](O)[C@H]([C@](C)(O)[C@H]2CC[C@@]3(O)[C@@H]4C[C@H]5O[C@]56CC=CC(=O)[C@]6(C)[C@H]4CC[C@]23C)OC1=O | – | – | – | – | – | – | inactive | inactive | inactive | inactive | inactive | Non-Toxic |
| CC1=C(C)C(=O)O[C@@H]([C@](C)(O)[C@]2(O)CC[C@@]3(O)[C@@H]4C[C@@H](O)[C@@]5(O)CC=CC(=O)[C@]5(C)[C@H]4CC[C@]23C)C1 | – | – | – | – | – | – | inactive | inactive | inactive | inactive | inactive | Non-Toxic |
| CC1=C(C)C(=O)O[C@@H]([C@](C)(O)[C@]2(O)CC[C@@]3(O)[C@@H]4C[C@H]5O[C@]56[C@@H](O)C=CC(=O)[C@]6(C)[C@H]4CC[C@]23C)C1 | 0.16 µM | 0.09 µM | > 2 µM | > 2 µM | > 2 µM | > 2 µM | – | – | – | – | – | – |
| CC1=C(C)C(=O)O[C@@H]([C@](C)(O)[C@]2(O)CC[C@@]3(O)[C@@H]4[C@@H](O)[C@H]5O[C@]56CC=CC(=O)[C@]6(C)[C@H]4CC[C@]23C)C1 | 0.33 µM | 0.26 µM | > 2 µM | > 2 µM | > 2 µM | > 2 µM | – | – | – | – | – | – |
| C[C@H]1C(=O)OC[C@H]1C[C@@H](O)[C@](C)(O)[C@]1(O)CC[C@@]2(O)[C@@H]3CC=C4CC=CC(=O)[C@]4(C)[C@H]3CC[C@]12C | – | – | – | – | – | – | inactive | inactive | inactive | inactive | inactive | Non-Toxic |
| CC1=C(C)C(=O)O[C@@H]([C@](C)(O)[C@]2(O)CC[C@@]3(O)[C@@H]4[C@@H](O)C=C5C=CCC(=O)[C@]5(C)[C@H]4CC[C@]23C)C1 | 0.94 µM | 0.99 µM | > 2 µM | > 2 µM | > 2 µM | > 2 µM | – | – | – | – | – | – |
| CC1=C(C)C(=O)O[C@@H]([C@](C)(O)[C@]2(O)CC[C@@]3(O)[C@@H]4CC=C5[C@@H](O)C=CC(=O)[C@]5(C)[C@H]4CC[C@]23C)C1 | 0.11 µM | 0.07 µM | 1 µM | > 2 µM | > 2 µM | > 2 µM | – | – | – | – | – | – |
| C[C@H]1C(=O)OC[C@H]1C[C@@H](O)[C@](C)(O)[C@@]1(O)CC[C@@]2(O)[C@@H]3CC=C4CC=CC(=O)[C@]4(C)[C@H]3CC[C@]12C | – | – | – | – | – | – | inactive | inactive | inactive | inactive | inactive | Non-Toxic |
| CC1=C(C)C(=O)O[C@@H]([C@](C)(O)C2=CC[C@@]3(O)[C@@H]4C[C@H]5O[C@]56[C@@H](O)C=CC(=O)[C@]6(C)[C@H]4CC[C@]23C)C1 | – | – | – | – | – | – | inactive | inactive | inactive | inactive | inactive | Non-Toxic |
| CC1=C(C)C(=O)O[C@@H]([C@](C)(O)C2=CC[C@@]3(O)[C@@H]4C[C@H]5O[C@]56CC=CC(=O)[C@]6(C)[C@H]4CC[C@]23C)C1 | – | – | – | – | – | – | inactive | inactive | inactive | inactive | inactive | Non-Toxic |
| C[C@H]1C(=O)OC[C@H]1C[C@@H](O)[C@](C)(O)[C@H]1CC[C@@]2(O)[C@@H]3CC=C4CC=CC(=O)[C@]4(C)[C@H]3CC[C@]12C | – | – | – | – | – | – | inactive | inactive | inactive | inactive | inactive | Non-Toxic |
| C[C@H]1C(=O)O[C@@H]([C@](C)(O)[C@H]2CC[C@@]3(O)[C@@H]4CC=C5CC=CC(=O)[C@]5(C)[C@H]4CC[C@]23C)[C@@H](O)[C@@H]1CO | – | – | – | – | – | – | inactive | inactive | inactive | inactive | inactive | Non-Toxic |
| CC1=C(C)C(=O)O[C@@H]([C@](C)(O)[C@]2(O)CC[C@@]3(O)[C@@H]4C[C@H](Cl)[C@]5(O)[C@@H](O)C=CC(=O)[C@]5(C)[C@H]4CC[C@]23C)C1 | – | – | – | – | – | – | inactive | inactive | inactive | inactive | inactive | Non-Toxic |
| CO[C@]12CC=CC(=O)[C@]1(C)[C@H]1CC[C@]3(C)[C@](O)([C@@](C)(O)[C@H]4CC(C)=C(C)C(=O)O4)CC[C@@]3(O)[C@@H]1C[C@H]2O | – | – | – | – | – | – | inactive | inactive | inactive | inactive | inactive | Non-Toxic |
| C[C@H]1C(=O)OC[C@H]1C[C@@H](O)[C@](C)(O)[C@]1(O)CC[C@@]2(O)[C@@H]3CC=C4C=CCC(=O)[C@]4(C)[C@H]3CC[C@]12C | – | – | – | – | – | – | inactive | inactive | inactive | inactive | inactive | Non-Toxic |
| CC1=C(C)C(=O)O[C@@H]([C@](C)(O)[C@]2(O)CC[C@@]3(O)[C@@H]4C[C@H](Cl)[C@]5(O)CC=CC(=O)[C@]5(C)[C@H]4CC[C@]23C)C1 | – | – | – | – | – | – | inactive | inactive | inactive | inactive | inactive | Non-Toxic |
| CC(=O)OC[C@]12CC[C@H]3[C@@H](C[C@H]4O[C@]45CC=CC(=O)[C@]35C)[C@]1(O)CC[C@@]2(O)[C@@](C)(O)[C@H]1CC(C)=C(C)C(=O)O1 | – | 0.03 µM | 0.57 µM | > 2 µM | > 2 µM | > 2 µM | – | – | – | – | – | – |
| C[C@H]1C(=O)OC[C@H]1C[C@@H](O)[C@](C)(O)C1=CC[C@H]2[C@@H]3C[C@H]4O[C@]45CC=CC(=O)[C@]5(C)[C@H]3CC[C@]12C | – | – | – | – | – | – | inactive | inactive | inactive | inactive | inactive | Non-Toxic |
| COc1cccc2c1C(=O)c1c(O)c3c(c(O)c1C2=O)C[C@@](O)(C(=O)CO)C[C@@H]3O[C@H]1C[C@H](N)[C@H](O)[C@H](C)O1 [DOXORUBICIN] | 0.02 µM | 0.02 µM | 0.02 µM | 0.09 µM | 0.25 µM | – | – | – | – | – | – | – |
| C[C@H]1C(=O)OC[C@H]1C[C@@H](O)[C@](C)(O)[C@]1(O)CC[C@@]2(O)[C@@H]3C[C@H]4O[C@]45CC=CC(=O)[C@]5(C)[C@H]3CC[C@]12C | – | – | – | – | – | – | inactive | inactive | inactive | inactive | inactive | Non-Toxic |
